What all share (format): functional
A short description of experiment [1]: Effect of compound on modification of deoxy form of hemoglobin expressed as percent modification at 5 mM concentration. A digest of the protocol:
(§1)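 Hemoglobin A (1.0 mM) incubated with carbamate reagent in 0.1 M Tris-HCl, pH 7.3, at 37 °C for 2 h. Extent of modification and oxygen affinity (p50, mmHg) then measured by a previously described method. Oxygen binding was read with and without inositol hexaphosphate. At 10 mM, reagent concentration is uncertain for some compounds because of incomplete solubility.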

Experiment [2] is described as follows: Effect of compound on modification of oxy form of hemoglobin expressed as percent modification at 5 mM concentration. A digest of the protocol:
as §1

Experiment [3] can be described thus: Effect of compound on oxygen affinity, expressed as P50 (mmHg) at 10 mM concentration in the absence of Inositol hexa phosphate (IHP). The gist of the method:
as §1

Experiment [4] in a line: Effect of compound on oxygen affinity, expressed as P50 (mmHg) at 10 mM concentration in the presence of 2 mM Inositol hexa phosphate (IHP). A digest of the protocol:
as §1

Experiment [5] is described as follows: Effect of compound on oxygen affinity, expressed as P50 (mmHg) at 5 mM concentration in the absence of Inositol hexa phosphate (IHP). A digest of the protocol: as §1
Experiment [6] is described as follows: Effect of compound on oxygen affinity, expressed as P50 (mmHg) at 5 mM concentration in the presence of Inositol hexa phosphate (IHP). The gist of the method: as §1
Experiment [7] can be described thus: Effect of compound on modification of oxy form of hemoglobin expressed as percent modification at 10 mM concentration. A digest of the protocol: as §1
The nature of experiment [8]: Effect of compound on modification of deoxy form of hemoglobin was expressed as percent modification at 5 mM concentration. The gist of the method: (§2)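 Human hemoglobin A (1.0 mM) treated with reagent in 0.1 M Tris-HCl buffer, pH 7.3, at 37 °C for 2 h. Extent of modification and oxygen affinity (p50, mm) then determined by a previously described method; p50 read with and without inositol hexaphosphate. Reagent concentration uncertain for some compounds owing to incomplete solubility.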

Experiment [9] is described as follows: Effect of compound on modification of oxy form of hemoglobin was expressed as percent modification at 10 mM concentration. A digest of the protocol: as §2
A short description of experiment [10]: Effect of compound on modification of oxy form of hemoglobin was expressed as percent modification at 5 mM concentration. The gist of the method:
as §2

A short description of experiment [11]: Effect of compound on oxygen affinity, was expressed as P50 (mmHg) at 10 mM concentration in the presence of 2 mM Inositol hexa phosphate (IHP). A digest of the protocol:
as §1

Experiment [12] in a line: Effect of compound on oxygen affinity, was expressed as P50 (mmHg) at 5 mM concentration in the absence of Inositol hexa phosphate (IHP). A digest of the protocol: as §2
A short description of experiment [13]: Effect of compound on oxygen affinity, was expressed as P50 (mmHg) at 5 mM concentration in the presence of Inositol hexa phosphate (IHP). A digest of the protocol:
as §2

The nature of experiment [14]: Effect of compound on oxygen affinity, was expressed as P50 (mmHg) at 10 mM concentration in the absence of Inositol hexa phosphate (IHP). A digest of the protocol: as §1
The nature of experiment [15]: Effect of compound on modification of oxy form of hemoglobin was expressed as percent modification at 10 mM concentration, concentration is uncertain due to incomplete solubility. The gist of the method: as §1

In the case of `NC(=O)Oc1ccccc1`, the results for the Modification of hemoglobin in experiment [1], in experiment [2] and in experiment [7] were 40%, 44% and 67%, respectively. Besides, the P50 in experiment [3] is 5 mmHg; in experiment [4], 30 mmHg; in [5], 6 mmHg; in experiment [6] it was 39 mmHg.

Take `COC(=O)c1ccccc1OC(N)=O`: the figures for the Modification of hemoglobin in experiment [8], in [9] and in [10] were 52%, 83% and 54%, respectively. Also, the P50 in experiment [11] stood at 25 mmHg; in experiment [12], 6 mmHg; in [13] it was 35 mmHg; in experiment [14], 6 mmHg.

Take `CN(C)C(=O)Oc1c(Br)cc(Br)cc1C(=O)OCc1ccccc1`: the Modification of hemoglobin in [8], in experiment [9] and in experiment [10] was 0% each time. In addition, the P50 came to 41 mmHg in experiment [11], 6 mmHg in experiment [12], 41 mmHg in experiment [13] and 7 mmHg in experiment [14].

In the case of `NC(=O)Oc1ccccc1C(=O)OCc1ccccc1`, the figures for the Modification of hemoglobin in experiment [8] and in experiment [10] were 46% and 45%, respectively. Besides, the P50 in experiment [12] was 6 mmHg; in experiment [13], 37.5 mmHg.

On to `COC(=O)c1ccc(OC(N)=O)cc1`, for which the figures for the Modification of hemoglobin in experiment [8], in [9] and in experiment [10] were 58%, 89% and 61%, respectively. Also, the P50 in [11] was 23 mmHg; in experiment [12] it was 6 mmHg; in experiment [13] it was 33 mmHg; in experiment [14] it was 6.5 mmHg.

In the case of `CN(C)C(=O)Oc1ccccc1C(=O)OCc1ccccc1`, the Modification of hemoglobin in experiment [8], in experiment [9] and in experiment [10] was 0% each time. Further, the P50 in experiment [11] stood at 44 mmHg; in experiment [12], 6 mmHg; in experiment [13], 42 mmHg; in experiment [14] it was 6 mmHg.

With `CN(C)C(=O)Oc1ccccc1C(=O)O`, the Modification of hemoglobin in [15] was 0%. Further, the P50 in [11] was 42 mmHg; in experiment [14], 6 mmHg.

Take `NC(=O)Oc1ccccc1C(=O)O`: the Modification of hemoglobin in experiment [8] is 58%; in experiment [9], 94%; in [10], 62%. The P50 was determined as 22 mmHg in experiment [11], 6 mmHg in experiment [12], 33 mmHg in experiment [13] and 6 mmHg in experiment [14].
